Legend:
[1] = system: murine leukemia L1210 cells; assay: Cell growth inhibitory activity, L1210; assay type: cell-based; details: Mus musculus, L1210, 48 h, read-out: IC50 (proliferation) L1210
Summary of the method: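 Murine leukaemia L1210 cells grown with varying concentrations of test compound at 37 °C for two days; cell number counted on a Coulter counter. IC50 is the concentration inhibiting cell proliferation by 50%, taken from dose–response curves. Mean ± SE of at least three independent experiments.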

[2] = system: Bovine brain tubulin (colchicine site); assay: Inhibition of [3H]colchicine binding to tubulin; details: tubulin 1 μM, colchicine 5 μM, tested compound 1 μM
[3] = system: murine mammary carcinoma FM3A cells; assay: Cell growth inhibitory activity, FM3A; assay type: cell-based; details: Mus musculus, 48 h, read-out: IC50 (proliferation) FM3A
[4] = system: L1210, FM3A, Molt/4 and CEM cells; assay: Cell growth inhibitory activity, range over the four cell lines; assay type: cell-based; details: for IC50: read-out: IC50-values range against the four cell lines
Summary of the method: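 Cells incubated with test compound at 37 °C for two days (L1210, FM3A) or three days (Molt 4, CEM). Cell number counted with a Coulter counter. IC50 taken as the concentration giving 50% inhibition of proliferation, from dose–response curves. Mean ± SE of at least three independent experiments.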

[5] = system: K562 cells; assay: Flow cytometric analysis of cell cycle distribution; assay type: cell-based, human; details: 24 h, compound at its 24 h IC50, propidium iodide

**Q.** `COc1ccc(/C=C\c2cc(OC)c(OC)c(OC)c2)cc1O` [CA-4 (1), combretastatin A-4] was tested. Which IC50 [1] did it give?
**A.** The IC50 was 2.8 ± 1.1 nM.

**Q.** And the “Colchicine binding % ± SD (inhibition of [3H]colchicine binding)” value [2]?
**A.** Its value is 86 ± 3%.

**Q.** With `COc1ccc2c(N)c(C(=O)c3cc(OC)c(OC)c(OC)c3)[nH]c2c1` [Compound 3a] as the compound, how does the IC50 [1] read?
**A.** Its IC50 is 970 ± 24 nM.

**Q.** What about the IC50 [3] of the same compound?
**A.** Its IC50 is 1600 ± 30 nM.

**Q.** Which results are given for `COc1ccc2c(N)c(C(=O)c3cc(OC)c(OC)c(OC)c3)n(C)c2c1` [Compound 4a]?
**A.** IC50 [1]: 69 ± 37 nM; IC50 [3]: 97 ± 3 nM

**Q.** Which “Fold less active than 5d in the four cell lines” value ([4]; antiproliferative activity relative to 5d) does the source give for `COc1cc(C(=O)c2oc3cccc(OC)c3c2N)cc(OC)c1OC` [Compound 5b, (3-Amino-4-methoxybenzofuran-2-yl)(3,4,5-trimethoxyphenyl)methanone] here?
**A.** The value was “over 10 fold”.

**Q.** Which results are given for `COc1ccc2c(N)c(C(=O)c3cc(OC)c(OC)c(OC)c3)oc2c1` [Compound 5d, (3-Amino-6-methoxybenzofuran-2-yl)(3,4,5-trimethoxyphenyl)methanone]?
**A.** Effect on cell cycle distribution [5]: accumulate in late S phase; IC50 [4]: 87 to 430 nM

**Q.** How did the “Effect on cell cycle distribution” value [5] turn out when `COc1ccc2c(N(C)C)c(C(=O)c3cc(OC)c(OC)c(OC)c3)oc2c1` [Compound 5i, (3-(Dimethylamino)-6-methoxybenzofuran-2-yl) (3,4,5-trimethoxyphenyl)methanone] was run?
**A.** Its value is “accumulation of cells in G2-M”.

**Q.** And the IC50 [4]?
**A.** The IC50 was 48 to 75 nM.

**Q.** With `COc1ccc2c(NC(=O)CCl)c(C(=O)c3cc(OC)c(OC)c(OC)c3)oc2c1` [Compound 5l, (3-chloroacetylamino-6-methoxybenzofuran-2-yl)(3,4,5-trimethoxyphenyl)methanone] as the compound, how does the “Effect on cell cycle distribution” value [5] read?
**A.** Its value is “accumulate in late S phase”.

**Q.** With `COc1ccc2c(NC(=O)CI)c(C(=O)c3cc(OC)c(OC)c(OC)c3)oc2c1` [Compound 5n, (3-iodoacetylamino-6-methoxybenzofuran-2-yl)(3,4,5-trimethoxyphenyl)methanone] as the compound, how does the “Effect on cell cycle distribution” value [5] read?
**A.** Its value is “greatest percentage increase in the percentage of cells in apoptotic cells (subG0-G1 peak)”.
